≈ marks a conversion by molar mass, not a printed value. Like-named read-outs stand apart in the source and are kept apart here.
Columns and labels:
[1] = tested on: Streptococcus pneumonia (ATCC 49619); experiment: Agar disk diffusion, inhibition zone; type: cell-based; conditions: 100 µg/8 mm disc, triplicate, mean ± SD
[2] = tested on: Candida albicans (NCIM 2087); experiment: Agar disk diffusion, inhibition zone; type: cell-based; conditions: 100 µg/8 mm disc, triplicate, mean ± SD
[3] = tested on: Klebsiella aerogenes (NCIM-2098); experiment: Agar disk diffusion, inhibition zone; type: cell-based; conditions: 100 µg/8 mm disc, triplicate, mean ± SD
[4] = tested on: Salmonella typhimurium (NCIM-2501); experiment: Agar disk diffusion, inhibition zone; type: cell-based; conditions: 100 µg/8 mm disc, triplicate, mean ± SD
[5] = tested on: Adeno virus-2; experiment: CPE reduction assay in HEL cells; type: cell-based; conditions: read-out: Antiviral EC50, Adeno virus-2
[6] = tested on: Escherichia coli (ATCC 8739); experiment: MIC, broth microdilution; type: cell-based; conditions: ATCC8739, read-out: Minimum inhibitory concentration (MIC), EC
Outline: (§1)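 Broth microdilution per CLSI in Mueller-Hinton broth, using two-fold serial dilutions of test compound and reference drugs from 512 to 0.25. Bacterial broth cultures were grown 2-6 h to 0.5 McFarland turbidity, then diluted with sterile solution to the final inoculum. MIC is reported in µg/mL.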

[7] = tested on: Influenza B B/Ned/537/05; experiment: CPE reduction assay in MDCK cells; type: cell-based; conditions: Influenza B virus, read-out: Antiviral EC50, Influenza B B/Ned/537/05, MTS
[8] = tested on: Aspergillus fumigatus (NCIM 2081); experiment: Agar disk diffusion, inhibition zone; type: cell-based; conditions: 100 µg/8 mm disc, triplicate, mean ± SD
[9] = tested on: Cryptococcus neoformans (ATCC 9011); experiment: MIC, broth microdilution; type: cell-based; conditions: ATCC9011, read-out: Minimum inhibitory concentration (MIC), CN
Outline: (§2)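 Antifungal MICs by CLSI broth microdilution in Sabouraud liquid medium. Test compounds and standard drugs are serially diluted two-fold from 512 to 0.25. The fungal broth culture is grown 24 h at 35 °C to a 0.5 McFarland turbidity, then adjusted with sterile solution to the final inoculum.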

[10] = tested on: Pseudomonas aeruginosa (MCCB 0035); experiment: MIC, broth microdilution; type: cell-based; conditions: read-out: Minimum inhibitory concentration (MIC), PA
Outline: as §1

[11] = tested on: Reovirus-1; experiment: CPE reduction assay in Vero cells; type: cell-based; conditions: read-out: Antiviral EC50, Reovirus-1
[12] = tested on: Bacillus cereus (NCIM-2458); experiment: Agar disk diffusion, inhibition zone; type: cell-based; conditions: 100 µg/8 mm disc, triplicate, mean ± SD
[13] = tested on: Aspergillus niger (NCIM 2191); experiment: MIC, broth microdilution; type: cell-based; conditions: NCIM2191, read-out: Minimum inhibitory concentration (MIC), AN
Outline: as §2

[14] = tested on: Escherichia coli (ATCC 8739); experiment: Agar disk diffusion, inhibition zone; type: cell-based; conditions: 100 µg/8 mm disc, triplicate, mean ± SD
Outline: (§3)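 Agar disk diffusion on Mueller-Hinton agar plates seeded with a standard bacterial suspension. Test compound stock in DMSO, diluted with distilled water; 8 mm sterile filter-paper discs soaked in the solution. Ampicillin was the reference. Plates incubated at 35 °C for 24 h, in triplicate. Read-out is the average inhibition-zone diameter (mm) around each disc.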

[15] = tested on: Influenza A/H1N1 A/Ned/378/05; experiment: CPE reduction assay in MDCK cells; type: cell-based; conditions: Influenza A virus
[16] = tested on: Yellow Fever virus; experiment: microbe, parasite or virus in culture; type: cell-based; conditions: Yellow fever virus, Vero, read-out: Antiviral EC50, Yellow Fever virus
[17] = tested on: Staphylococcus aureus (ATCC 29213); experiment: Agar disk diffusion, inhibition zone; type: cell-based; conditions: 100 µg/8 mm disc, triplicate, mean ± SD
Outline: as §3

[18] = tested on: Para-influenza-3 virus; experiment: CPE reduction assay in Vero cells; type: cell-based, Parainfluenza-3 virus; conditions: Vero, read-out: Antiviral EC50, Para-influenza-3 virus
[19] = tested on: Sindbis virus; experiment: CPE reduction assay in Vero cells; type: cell-based; conditions: read-out: Antiviral EC50, Sindbis virus
[20] = tested on: Aspergillus niger (NCIM 2191); experiment: Agar disk diffusion, inhibition zone; type: cell-based; conditions: 100 µg/8 mm disc, triplicate, mean ± SD
Outline: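 For the fungal strain, discs soaked in test compound solution (DMSO stock diluted with distilled water) sat on seeded Mueller-Hinton agar. Clotrimazole was the reference. Incubation ran 48 h at 35 °C, in triplicate. Zone of growth inhibition recorded in mm as the mean diameter around each disc.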

[21] = tested on: Candida albicans (NCIM 2087); experiment: MIC, broth microdilution; type: cell-based; conditions: NCIM2087, read-out: Minimum inhibitory concentration (MIC), CA
Outline: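 CLSI broth microdilution in Sabouraud liquid medium, with test compound two-fold serially diluted from 512 to 0.25. Fungal broth culture grown 24 h at 35 °C to 0.5 McFarland turbidity, then adjusted with sterile solution to a final […] inoculum. MIC expressed in µg/mL.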

[22] = tested on: Bacillus cereus (NCIM-2458); experiment: MIC, broth microdilution; type: cell-based; conditions: NCIM2458, read-out: Minimum inhibitory concentration (MIC), BC
Outline: as §1

[23] = tested on: Pseudomonas aeruginosa (MCCB 0035); experiment: Agar disk diffusion, inhibition zone; type: cell-based; conditions: 100 µg/8 mm disc, triplicate, mean ± SD
[24] = tested on: Lactobacillus casei (NCIM-2651); experiment: Agar disk diffusion, inhibition zone; type: cell-based; conditions: 100 µg/8 mm disc, triplicate, mean ± SD
[25] = tested on: Coxsackie virus B4; experiment: CPE reduction assay in Vero cells; type: cell-based; conditions: Enterovirus B, read-out: Antiviral EC50, Coxsackie virus B4
[26] = tested on: Influenza A/H3N2 A/HK/7/87; experiment: CPE reduction assay in MDCK cells; type: cell-based; conditions: Influenza A virus
[27] = tested on: Cryptococcus neoformans (ATCC 9011); experiment: Agar disk diffusion, inhibition zone; type: cell-based; conditions: 100 µg/8 mm disc, triplicate, mean ± SD
[28] = tested on: Vaccinia virus; experiment: microbe, parasite or virus in culture; type: cell-based; conditions: Orthopoxvirus vaccinia, HEL, read-out: Antiviral EC50, Vaccinia virus
[29] = tested on: Klebsiella aerogenes (NCIM-2098); experiment: MIC, broth microdilution; type: cell-based; conditions: NCIM2098, read-out: Minimum inhibitory concentration (MIC), KA
Outline: (§4)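 Antibacterial MICs by CLSI broth microdilution in Mueller-Hinton broth. Test compounds and standard drugs are serially diluted two-fold from 512 to 0.25. The bacterial broth culture is grown 2-6 h to a 0.5 McFarland turbidity, then adjusted with sterile solution to the final inoculum.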

[30] = tested on: Punta Toro virus; experiment: CPE reduction assay in Vero cells; type: cell-based; conditions: read-out: Antiviral EC50, Punta Toro virus
[31] = tested on: Staphylococcus aureus (ATCC 29213); experiment: MIC, broth microdilution; type: cell-based; conditions: ATCC29213, read-out: Minimum inhibitory concentration (MIC), SA
Outline: as §4

[32] = tested on: Vero cells; conditions: Vero cell cultures; microscopically detectable alteration of normal cell morphology
[33] = tested on: Madin Darby canine kidney (MDCK) cells; conditions: dog
[34] = tested on: Human Coronavirus (229E); experiment: CPE reduction assay in HEL cells; type: cell-based; conditions: read-out: Antiviral EC50, Human Coronavirus (229E)
[35] = tested on: Aspergillus fumigatus (NCIM 2081); experiment: MIC, broth microdilution; type: cell-based; conditions: NCIM2081, read-out: Minimum inhibitory concentration (MIC), AF
Outline: as §2

[36] = tested on: MT4 cells; conditions: MT4 cell cultures; colorimetric MTT cell viability assay
[37] = tested on: Human embryonic lung (HEL) cells; conditions: HEL cell cultures; microscopically detectable alteration of normal cell morphology
[38] = read-out: Antiviral EC50, Influenza A/H1N1 A/Ned/378/05, MTS
[39] = read-out: Antiviral EC50, Influenza A/H1N1 A/Ned/378/05, visual CPE score
[40] = read-out: Antiviral EC50, Influenza A/H3N2 A/HK/7/87, MTS
[41] = read-out: Antiviral EC50, Influenza A/H3N2 A/HK/7/87, visual CPE score

Compound | Diameter of growth inhibition zone, SP [1] | Diameter of growth inhibition zone, CA [2] | Diameter of growth inhibition zone, KA [3] | Diameter of growth inhibition zone, ST [4] | EC50 [5] | MIC [6] | EC50 [7] | Diameter of growth inhibition zone, AF [8] | MIC [9] | MIC [10] | EC50 [11] | Diameter of growth inhibition zone, BC [12] | MIC [13] | Diameter of growth inhibition zone, EC [14] | EC50 [15, 38] | EC50 [15, 39] | EC50 [16] | Diameter of growth inhibition zone, SA [17] | EC50 [18] | EC50 [19] | other results
Cc1ccc(S(=O)(=O)N2C(=O)CSC2c2ccccc2O)cc1 (stereo not drawn) [5k, 2-(2-Hydroxyphenyl)-3-[(4-methylphenyl)sulfonyl]-1,3-thiazolidin-4-one] | 08 ± 0.3 mm | 16 ± 0.32 mm | 12 ± 0.48 mm | 10 ± 0.8 mm | > 100 µM | 32 µg/mL (≈ 91.6 µM) | > 100 µM | 13 ± 1.5 mm | 64 µg/mL (≈ 183 µM) | 32 µg/mL (≈ 91.6 µM) | > 100 µM | 10 ± 0.3 mm | 32 µg/mL (≈ 91.6 µM) | 18.8 ± 0.9 mm | > 100 µM | > 100 µM | > 100 µM | 16 ± 0.32 mm | > 100 µM | > 100 µM | Diameter of growth inhibition zone, AN [20]: 15 ± 0.93 mm; MIC [21]: 16 µg/mL (≈ 45.8 µM); MIC [22]: 64 µg/mL (≈ 183 µM); Diameter of growth inhibition zone, PA [23]: 17.5 ± 0.6 mm; Diameter of growth inhibition zone, LC [24]: 10 ± 1.25 mm; EC50 [25]: > 100 µM; EC50 [26, 40]: > 100 µM; EC50 [26, 41]: > 100 µM; Diameter of growth inhibition zone, CN [27]: 11 ± 1.2 mm; EC50 [28]: > 100 µM; MIC [29]: 32 µg/mL (≈ 91.6 µM); EC50 [30]: > 100 µM; MIC [31]: 64 µg/mL (≈ 183 µM); Minimum cytotoxic conc. [32]: >100 µM; Cytotoxicity, Minimum cytotoxic conc. [33]: >100 µM; EC50 [34]: > 100 µM; MIC [35]: 32 µg/mL (≈ 91.6 µM); Minimum cytotoxic conc. [36]: >125 µM; Minimum cytotoxic conc. [37]: >100 µM
Cc1ccc(S(=O)(=O)N2C(=O)CSC2c2cccc([N+](=O)[O-])c2)cc1 (stereo not drawn) [5p, 3-[(4-Methylphenyl)sulfonyl]-2-(3-nitrophenyl)-1,3-thiazolidin-4-one] | 08 ± 0.87 mm | 22 ± 1.2 mm | 14 ± 0.75 mm | 12 ± 0.1 mm | > 100 µM | 32 µg/mL (≈ 84.6 µM) | > 100 µM | 20 ± 1.1 mm | 2 µg/mL (≈ 5.28 µM) | 64 µg/mL (≈ 169 µM) | > 100 µM | 10 ± 0.4 mm | 8 µg/mL (≈ 21.1 µM) | 16 ± 0.69 mm | > 100 µM | > 100 µM | > 100 µM | 16 ± 0.9 mm | > 100 µM | > 100 µM | Diameter of growth inhibition zone, AN [20]: 20 ± 0.9 mm; MIC [21]: 4 µg/mL (≈ 10.6 µM); MIC [22]: 64 µg/mL (≈ 169 µM); Diameter of growth inhibition zone, PA [23]: 14 ± 1.1 mm; Diameter of growth inhibition zone, LC [24]: 12 ± 1.56 mm; EC50 [25]: > 100 µM; EC50 [26, 40]: > 100 µM; EC50 [26, 41]: > 100 µM; Diameter of growth inhibition zone, CN [27]: 19 ± 1.0 mm; EC50 [28]: > 100 µM; MIC [29]: 16 µg/mL (≈ 42.3 µM); EC50 [30]: > 100 µM; MIC [31]: 32 µg/mL (≈ 84.6 µM); Minimum cytotoxic conc. [32]: >100 µM; Cytotoxicity, Minimum cytotoxic conc. [33]: >100 µM; EC50 [34]: > 100 µM; MIC [35]: 8 µg/mL (≈ 21.1 µM); Minimum cytotoxic conc. [36]: >125 µM; Minimum cytotoxic conc. [37]: >100 µM

— paper PMC8268672 (Bioorganic Chemistry, 2021)
